Source: PubChem BioAssay (several laboratories)
KCNQ1 block = inhibitors of human KCNQ1 potassium channel; CHO-K1 KCNQ1, FluxOR thallium flux fluorescence; hits give high values; actives 1.3% (n = 310,000); AID 2642; B-score at 10 µM;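 active = compounds whose thallium flux B-score, printed positive for inhibition, exceeds three library SD while starting fluorescence stays within three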;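 note: channel opened by potassium depolarization with thallium stimulus after 20 min compound exposure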
KCNK3 inh = human KCNK3 channel inhibition, primary screen; O14649; AID 602410; CHO-KCNK3 thallium flux, FluxOR fluorescence; hits give low values; B-score at 10 µM; actives 0.84% (n = 340,000);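 active = B-score under library mean minus 4 SD, starting fluorescence ratio at most library mean plus 5 SD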;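 note: more negative B-score means stronger inhibition of thallium flux through KCNK3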
Target sequence (O14649 whole entry, looked up): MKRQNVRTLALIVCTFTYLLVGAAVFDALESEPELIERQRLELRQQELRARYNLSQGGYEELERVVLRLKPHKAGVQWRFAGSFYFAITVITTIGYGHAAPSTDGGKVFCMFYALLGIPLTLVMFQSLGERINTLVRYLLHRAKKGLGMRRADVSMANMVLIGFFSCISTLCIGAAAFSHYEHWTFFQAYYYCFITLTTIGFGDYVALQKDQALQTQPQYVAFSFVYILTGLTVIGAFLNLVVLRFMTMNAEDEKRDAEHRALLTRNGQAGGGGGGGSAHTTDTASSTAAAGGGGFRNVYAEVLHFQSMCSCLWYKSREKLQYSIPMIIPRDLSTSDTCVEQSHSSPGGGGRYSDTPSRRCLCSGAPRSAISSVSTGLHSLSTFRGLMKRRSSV
KCNQ1 pot = potentiates or activates the human KCNQ1 potassium channel. P51787. CHO-K1 KCNQ1, thallium flux FluxOR fluorescence; hits give high values. B-score at 10 µM. actives 0.35% (n = 310,000). AID 2648;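 active = fluorescence ratio B-score, a plate-corrected score, at least three library SD, with initial intensity B-score within 5 SD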
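Schedule – 37 °C overnight plating, 90-min dark dye load, 20-min compound pretreatment · System – stable KCNQ1 CHO-K1 line · Probe or stimulus – thallium- and potassium-containing depolarizing buffer · Measured by – kinetic FluxOR fluorescence, 10 s baseline plus 110 s post-stimulus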
KCNK9 inh = blocks the human KCNK9 two-pore domain potassium channel | Q9NPC2 | HEK293 KCNK9, FluxOR thallium flux fluorescence; hits give low values | B-score at 10 µM | actives 1.2% (n = 310,000) | AID 488922;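 active = ratio B-score over 3 SD below the library mean, with starting fluorescence within 5 SD of its mean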;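 note: negative B-score means less thallium flux so channel inhibition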
Cl transport mod = KCC2 (human) Cl- transport modulation; Q9H2X9; KCC2 cells, thallium flux FluoZin-2 fluorescence; B-score of Tl+ flux slope (higher = more flux/activation; lower = inhibition) at 10 µM; actives 2.2% (n = 190,000);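 active = thallium flux slope and its plate-corrected score both differing from the plate sample mean at a set confidence after two filtering rounds, in either direction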;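 note: slope of fluorescence scaled to starting intensity during 10 to 20 s after thallium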
hERG protect = shields human hERG channel from block by proarrhythmic agents | CHO-hERG, FluxOR thallium flux, dofetilide IC70 present | activation (rescue from dofetilide block), less the hit threshold, % at 10 µM | actives 0.51% (n = 310,000) | Q12809 | AID 1511;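 active = activation above the mean of controls blocked by dofetilide plus 5 SD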;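 note: thallium influx through hERG after potassium depolarization seen as dye fluorescence rise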
KCNK9 inh conf = confirmation of human KCNK9 potassium channel inhibitors; shares compounds with KCNK9 inh; HEK293 KCNK9 cells, FluxOR thallium flux fluorescence; inhibition, % at 10 µM; actives 43% (n = 4,900); AID 492992;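 active = thallium signal inhibited by more than 5 SD of the compound-free buffer control wells, on both duplicate plates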;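 note: 0% = assay buffer control wells without compound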
Kir2-1 spec = selectivity of KCNK9 modulators against mouse Kir2.1; shares compounds with KCNK9 inh; Kir2.1 cells, FluxOR thallium flux fluorescence; inhibition, % at 10 µM; actives 4% (n = 4,900); AID 492993;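 active = thallium signal drop more than 5 SD beyond the mean of the no-compound control wells, seen in both duplicate plates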;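 note: signal is fluorescence rise after thallium addition divided by baseline fluorescence; plate controls were assay buffer only for no effect and full block by chlorpromazine control for full effect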
HEK293 Tl ctr = second counter-screen for KCNK9 modulators: effect in non-induced cells; shares compounds with KCNK9 inh; non-induced KCNK9-HEK293, FluxOR thallium flux; inhibition, % at 10 µM; actives 40% (n = 4,900); AID 492997;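 active = thallium signal drop beyond 5 SD of the untreated control mean, on both duplicate plates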;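 note: plate controls were buffer only IC0 wells for no effect and SID17386958 at its maximal inhibitory level for full effect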
Starred values were filed as active, the others as inactive; i = inactive; . = not tested or not shown. Sampled rows, rich in hits. Any-hit rate of the full collection: about 4.1%.

SMILES | KCNQ1 block | KCNK3 inh | KCNQ1 pot | KCNK9 inh | Cl transport mod | hERG protect | KCNK9 inh conf | Kir2-1 spec | HEK293 Tl ctr
CCOC(=O)c1[nH]c(C)c(C(=O)N2CCN(c3ccc(OC)cc3)CC2)c1C | i | i | i | i | 0.493 | -5.8 | . | . | .
COc1cc(C)c(/C=C(\C#N)C(=O)Nc2cccc(C)c2)cc1C(C)C | i | i | i | i | -0.00438 | -4.3 | i | i | i
Cc1cc(C)nc(NC(=O)c2cc(-c3ccc4c(c3)OCO4)nc3ccccc23)c1 | i | i | i | i | . | -24.5 | i | i | i
CC(C)(C)c1ccc(C(=S)N2CCN(c3ccccc3)CC2)cc1 | 6* | i | i | i | 1.46 | -7.8 | i | i | i
CC(C)Oc1ccc(C(=O)/C(=C\c2cccs2)c2nc3ccccc3o2)cc1 | i | i | i | i | 0.578 | -12.0 | i | i | i
Cc1ccc(-c2cc(C(=O)N3CCCc4ccccc43)c3ccccc3n2)cc1 | i | i | i | i | -0.932 | -5.1 | . | . | .
COCCNC(=O)c1c(CSc2ccccc2)noc1C(=O)NCc1ccccc1 | i | i | i | i | 0.108 | -5.6 | . | . | .
CC(=O)Nc1ccc(NC(=O)c2ccccc2-n2cnnn2)cc1 | . | i | . | . | . | . | . | . | .
CCOC(=O)c1nc(Nc2cc(Cl)ccc2OC)c2ccccc2n1 | i | i | i | -13.1* | . | -2.6 | 46.5%* | i | i
COc1cccc(CN2CCN(Cc3cc(OC)c(OC)cc3[N+](=O)[O-])CC2)c1 | i | i | i | i | 0.135 | -5.3 | i | i | i
CC(=O)c1ccc2c(c1)N(C)c1ccccc1S2 | i | i | i | i | -0.623 | -6.5 | i | i | i
COc1cccc(/C=N/NC(=O)c2nc(-c3ccccc3)cc(-c3ccccc3)n2)c1O | i | i | i | -8.64* | 0.0672 | -27.8 | i | i | i
Clc1ccc2[nH]c3c(NCCN4CCOCC4)ncnc3c2c1 | i | i | i | i | 0.112 | -16.8 | . | . | .
CC(C)/C=C/CN1CCCC(N2CCN(c3cccc(Cl)c3)CC2)C1 (centres undefined) | i | i | i | i | . | -9.7 | i | i | i
COc1ccc(S(=O)(=O)N2CCCCC2)cc1NC(=O)c1c(F)cccc1Cl | . | i | . | . | . | . | . | . | .
CC(=O)NS(=O)(=O)c1ccc2sc(C)nc2c1 | i | i | i | i | -1.26 | -5.5 | . | . | .
CCn1c(SCC(=O)N/N=C/C(C)=C\c2ccco2)nnc1-c1ccccc1 | i | i | i | i | -2.03 | -7.6 | i | i | i
CCn1cc(Br)c(C(=O)Nc2cccc(Cl)c2)n1 | i | i | i | -12.2* | -1.41 | -5.9 | 63.0%* | i | 33.0%*
Brc1cccc2sc(N3CCN(c4ccccc4)CC3)nc12 | i | i | i | -14.1* | -0.125 | -12.2 | 47.0%* | i | 29.5%*
CCOc1ccc(Nc2nc(Cc3nnc(SCC(=O)c4ccc(C)c(C)c4)o3)cs2)cc1 | i | i | i | i | . | -6.1 | i | i | i
CC(C)[C@H](NC(=O)c1ccco1)C(=O)N(C)Cc1c(F)cccc1Cl | i | i | i | i | . | -5.0 | . | . | .
CCN(C(=O)C1CCN(c2nc(-c3ccc(OC)cc3)no2)CC1)c1ccccc1 | i | i | i | i | . | -18.8 | . | . | .
S=C(c1cn(Cc2ccc(Br)cc2)c2ccccc12)N1CCOCC1 | i | i | i | -10.3* | 0.148 | -15.9 | 34.5%* | i | 39.5%*
CC(C)C(=O)Nc1nc(-c2ccc3c(c2)CCN3C(=O)C2CC2)cs1 | i | i | i | -8.88* | . | -17.1 | i | i | i
COc1ccc(-c2cc(=O)n(-c3ccc([N+](=O)[O-])cc3)[nH]2)cc1 | i | i | i | i | -0.629 | -11.1 | i | i | i
SMILES | KCNQ1 block | KCNK3 inh | KCNQ1 pot | KCNK9 inh | Cl transport mod | hERG protect | KCNK9 inh conf | Kir2-1 spec | HEK293 Tl ctr
Cc1cc(C)nc(SCc2csc(-c3ccccc3)n2)n1 | i | i | i | -11.4* | -1.57 | -10.1 | 53.0%* | i | 35.0%*
COc1cccc(N2C(=NC(=O)C3CCCCC3)SC3CS(=O)(=O)CC32)c1 (centres undefined) | i | i | i | i | . | -8.3 | . | . | .
S=C(NC1CCCCC1)N1CCOCCOCCN(C(=S)NC2CCCCC2)CCOCCOCC1 | i | i | i | -12.5* | -1.34 | -1.9 | 50.0%* | i | 33.0%*
COc1cccc(NC(=O)COC(=O)C2=NN(c3ccccc3)C(=O)CC2)c1 | . | i | . | . | . | . | . | . | .
Cc1cc(C)c(-n2nnnc2SC(C)C)c(C)c1 | i | i | i | -10.8* | -0.795 | -5.0 | 54.0%* | i | 41.5%*
Clc1cccc2sc(N3CCN(c4ccccc4)CC3)nc12 | i | i | i | -14.4* | -0.823 | -18.8 | 35.5%* | i | 36.5%*
CCc1n[nH]c(=S)n1/N=C/C(C)=C\c1ccccc1 | i | i | i | i | . | -0.8 | . | . | .
C=CCN1c2ccccc2[C@]23C[C@@H](C(=O)OC)N(C(=O)NCCC)C2=NC(C(=O)OC)=C(C(=O)OC)[C@H]13 | i | i | i | -9.28* | 0.288 | -3.1 | 32.5%* | i | 29.5%*
NS(=O)(=O)c1cccc(NC(=O)COC(=O)c2ccc(S(=O)(=O)N3CCOCC3)cc2)c1 | . | i | . | . | . | . | . | . | .
CC1=NN(c2ccccc2)C(=O)/C1=C\C=C1\N(C)c2ccccc2C1(C)C | i | i | i | -9.13* | -1.55 | -11.1 | i | i | i
Cc1sc(NC(=O)c2ccco2)c(CN2CCN(c3ccccn3)CC2)c1C | i | -9.78* | i | -12.4* | -1.87 | -16.0 | 48.5%* | i | 29.5%*
Cc1cc(S(=O)(=O)N2CCN(Cc3ccccc3)CC2)c(C)s1 | i | i | i | i | -0.76 | -8.8 | i | i | i
